697 NFkB inh: inhibitors of the PMA/ionomycin-induced NF-kB reporter in 697 B cells | 697 B-cell NF-kB luciferase reporter, 16 h | inhibition, % at 4 µM | 0.33% of 330,000 active | AID 435022; in the data active = inhibition above about 35%
VIM-2 inhibitor: inhibitors of Pseudomonas aeruginosa VIM-2 metallo-beta-lactamase; 0.89% of 290,000 active; AID 1527; purified VIM-2, nitrocefin hydrolysis, epi-absorbance fluorescence; inhibition, % at 5.6 µM;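 active = inhibition above the mean of all tested compounds plus 3 SD, cutoff set per screening run, cut at about 7.5% in these data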;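 also: red hydrolysis product quenches plate fluorescence so inhibitors raise well fluorescence; 0% = enzyme with DMSO and 100% = DMSO without enzyme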
Jurkat NFkB inh: inhibitors of the PMA/ionomycin-induced NF-kB reporter in Jurkat cells. AID 435003. 0.53% of 330,000 active. PMA/ionomycin-induced NF-kB luciferase reporter, luminescence. inhibition, % at 4 µM; in the data active = inhibition above about 50%
aSyn UTR inh: 5' untranslated region of α-synuclein, MLPCN primary screen. alpha-synuclein 5'UTR reporter, inhibitor activity. inhibition, % (tested at 7.5 µM). 0.82% of 300,000 active; in the data active = inhibition above about 60%;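 also: H4 neuroglioblastoma cells stably carrying SNCA 5'UTR luciferase fusion; 0% = DMSO wells and 100% = positive control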
Mdm2-MdmX inh: disrupts the human Mdm2-MdmX interaction; O15151+Q00987; inhibition, % at 8 µM; SaOS-2 split-luciferase Mdm2/MdmX complementation, luminescence; AID 485346; 3% of 330,000 active;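 active = inhibition of at least 50% at 8 µM in the primary screen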
IMP-1 inhibitor: inhibitors of Pseudomonas aeruginosa IMP-1 metallo-beta-lactamase. 0.45% of 290,000 active. inhibition, % at 5.6 µM. purified IMP-1, nitrocefin hydrolysis, epi-absorbance fluorescence. AID 1556;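 active = inhibition above the mean plus 3 SD of all compounds in the same screening run, cut at about 4.5% in these data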;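 also: 0% = IMP-1 with DMSO and 100% = DMSO wells lacking enzyme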
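System – purified recombinant IMP-1 beta-lactamase · Input – IMP-1 dispensed at 0.2 nM · Timing – 15 min preincubation plus 25 min reaction at 25 °C · Signal – Epi-absorbance fluorescence, 480 nm excitation, 530 nm emission · Measure – percent IMP-1 inhibition derived from blank-referenced optical density · Controls – Enzyme-plus-DMSO low control, enzyme-free DMSO high control · Replication – singlicate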
VIM-2 inh confirm: VIM-2 inhibition, confirmation assay; shares compounds with IMP-1 inhibitor; purified VIM-2 enzyme, nitrocefin absorbance; inhibition, % at 5.6 µM; 73% of 200 active; AID 1860; in the data active = inhibition above about 8%;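 also: 0% = enzyme with vehicle and 100% = no enzyme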
TEM-1 inh 2: blocks E. coli TEM-1 beta-lactamase, VIM-2 IMP-1 counter-screen; AID 2184; 50% of 200 active; nitrocefin absorbance inhibition; inhibition, % at 5.6 µM; shares compounds with IMP-1 inhibitor; in the data active = inhibition above about 0.66%
Target sequence (P62593 whole entry, looked up): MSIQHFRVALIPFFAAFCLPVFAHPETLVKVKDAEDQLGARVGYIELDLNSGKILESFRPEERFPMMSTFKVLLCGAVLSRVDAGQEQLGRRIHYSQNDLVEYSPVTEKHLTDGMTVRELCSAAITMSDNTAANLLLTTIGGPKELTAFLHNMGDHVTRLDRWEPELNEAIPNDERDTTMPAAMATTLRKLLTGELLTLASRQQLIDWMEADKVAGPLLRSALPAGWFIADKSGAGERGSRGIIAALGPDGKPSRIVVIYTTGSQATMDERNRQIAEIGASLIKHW
IMP-1 inh conf: confirmation of P. aeruginosa IMP-1 metallo-beta-lactamase inhibitors | 60% of 200 active | inhibition, % at 5.6 µM | purified IMP-1 enzyme, absorbance substrate hydrolysis | shares compounds with IMP-1 inhibitor; in the data active = inhibition above about 4.9%;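 also: 0% = enzyme with vehicle and 100% = vehicle without enzyme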
Starred values were filed as active, the others as inactive; . = no result given. Sampled rows, rich in hits. Any-hit rate of the full collection: about 4.7%.

SMILES | 697 NFkB inh | VIM-2 inhibitor | Jurkat NFkB inh | aSyn UTR inh | Mdm2-MdmX inh | IMP-1 inhibitor | VIM-2 inh confirm | TEM-1 inh 2 | IMP-1 inh conf
C=CCOc1ccc(C2C(C(=O)c3cccs3)=C(O)C(=O)N2c2nnc(C)s2)cc1 (stereo unspecified) | -28 | 18* | -61 | -50 | -7 | 13* | 2 | 2.6* | 0
COc1ccc(/C(C)=N/NC(=O)c2ccncc2)cc1 | -6 | 0 | -2 | 6 | 13 | -1 | . | . | .
CCN(CC)c1ccc2c(-c3ccc(S(=O)(=O)O)cc3S(=O)(=O)[O-])c3ccc(=[N+](CC)CC)cc-3oc2c1 | 25 | 104* | 23 | 80* | 37 | 104* | 85* | 150* | 80*
COc1cccc(-c2cc(-c3cccnc3)c(C#N)c(N)n2)c1 | 4 | -2 | -6 | 19 | 22 | -4 | . | . | .
O=C(NCc1ccco1)c1cnn2c(C(F)(F)F)cc(-c3ccccc3)nc12 | -13 | 1 | -4 | 0 | 29 | -3 | . | . | .
CCOC(=O)C1CCN(S(=O)(=O)c2ccc(CN3C(=O)c4cccnc4C3=O)cc2)CC1 | 14 | 2 | 5 | -27 | 15 | -3 | . | . | .
Nn1c(-c2ccc(F)cc2)nc2ccccc2c1=O | 4 | -1 | 7 | 6 | 18 | -3 | . | . | .
Cn1cc(/C=C(\C(=O)O)C(C(=O)O)=C2CCCCC2)c2ccccc21 | 16 | 9.5* | 0 | 0 | 3 | 11* | 13* | 0 | 10*
CCn1cc(/C=C/c2cc[n+](C)cc2)c2ccccc21 | . | 16* | . | 17 | . | 13* | 14* | 8.0* | 8.3*
O=C(NCc1ccccn1)c1cccc(S(=O)(=O)N2CCc3ccccc32)c1 | -4 | . | -3 | . | -14 | . | . | . | .
CCOC(=O)c1c(C)n(-c2ccc(C)cc2)c2c(C(C(C)=O)C(=O)O)c(Br)c(O)c(O)c12 (stereo unspecified) | 6 | 7 | -1 | -4 | 14 | 5.4* | -1 | -5 | -4
COc1ccc(OC)c(S(=O)(=O)N2CCC(C(=O)NC3CCCCC3)CC2)c1 | -5 | 0 | -8 | -13 | 16 | -1 | . | . | .
CCOc1ccc(/C=C2\CCCc3c2nc2ccccc2c3C(=O)O)cc1OC | 23 | 38* | 11 | -6 | -3 | 29* | 37* | 56* | 28*
O=C(CCCSc1nnnn1-c1cccc2ccccc12)c1ccc(F)cc1 | 8 | -3 | 11 | 6 | 23 | -3 | . | . | .
COc1cc(C(c2c(C)[nH][nH]c2=O)c2c(C)[nH][nH]c2=O)ccc1OCc1ccc([N+](=O)[O-])cc1 | 8 | -3 | -97 | -146 | -39 | -5 | . | . | .
CC(C)(C)C1C=C(Sc2ccccc2)C(=O)O1 (stereo unspecified) | -20 | 8.8* | -4 | -48 | -12 | 51* | -1 | -3 | 15*
CCCCOc1ccc(N(CC(=O)NCc2ccccc2)C(=O)c2csnn2)cc1 | 11 | -4 | -7 | -69 | 6 | -1 | . | . | .
Cc1cccc(C(=O)NN2C(=O)C3C(c4ccccc4)C=CC(c4ccccc4)C3C2=O)c1 (stereo unspecified) | 6 | 7 | -8 | 9 | 0 | 21* | 0 | -5 | 2
c1ccc(C[C@H]2CN=C(Nc3ccccc3)N2CC2CCCCCC2)cc1 | -3 | . | 4 | . | 25 | . | . | . | .
CN(C)CCCN(Cc1cc2cc3c(cc2[nH]c1=O)OCO3)C(=S)Nc1ccccc1 | -5 | -4 | -17 | -51 | 6 | 0 | . | . | .
COc1ccc(C(=O)Nc2ccc(/C(C)=N/NC(=O)c3ccncc3)cc2)cc1 | -14 | 14* | -85 | -108 | -8 | 32* | 12* | -5 | 19*
COc1ccc(N=Nc2nc3ccc(Br)cc3n2C)cc1 | . | 26* | . | -113 | . | 25* | -2 | -5 | -4

Compound activity: PubChem, several laboratories
